# CAL PDZ FP-1: CAL PDZ peptide-binding inhibitors, primary screen, biochemical, fluorescence polarization, Cer-tagged CAL PDZ, HTS. purified CAL PDZ, TMR-peptide fluorescence polarization, 1 h. inhibition, % at 20 µM. actives 0.02% (n = 330,000). AID 504414, 2011;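 active means highest replicate inhibition of at least 40%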;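 further: plate controls were DMSO neutral control wells for no effect and unlabeled competitor peptide control wells for full effect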
#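 Control set: unlabelled peptide and DMSO controls / Material: purified CerCALP PDZ construct / Timing: 1 h incubation at room temperature before polarization reading / Doses: 20 µM, one dose / Detection: fluorescence polarization (mP)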
# ARNT-TACC3 inh: disruptors of ARNT/TACC3 protein interaction, primary screen, biochemical, AlphaScreen, single concentration. Transforming acidic coiled-coil-containing protein 3 (Homo sapiens), Q9Y6A5. AlphaScreen His-ARNT PAS-B/GST-TACC3 binding, luminescence; TACC3 fragment carries E629A point mutation. inhibition, % at 9.99 µM. actives 0.66% (n = 390,000). AID 623870, 2012;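 active means mean inhibition of replicates at least 50% and at least half of replicates each reaching 50%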;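 further: 0% = complete ARNT plus TACC3 wells and 100% = ARNT alone without TACC3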
# CAL PDZ FP-2: untagged CAL PDZ binding inhibitors, primary screen, biochemical, fluorescence polarization, HTS. Golgi-associated PDZ and coiled-coil motif-containing protein (Homo sapiens), Q9HD26. purified CAL PDZ, TMR-peptide fluorescence polarization, 1 h. inhibition, % at 24.9 µM. actives 0.92% (n = 300,000);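 active means mean inhibition of at least 30% with at least half of replicates also reaching 30%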;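 further: 0% = DMSO neutral control and 100% = excess unlabeled competitor peptide PRC23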
# AlphaScreen ctr: AlphaScreen signal interference compounds, dose response, artefact control for ARNT-TACC3 interaction inhibitor project, biochemical, luminescence, cherry-pick; shares compounds with ARNT-TACC3 inh; His-ARNT PASB-GST AlphaScreen artifact counter-screen; AC50, µM (highest dose often 68 µM), for the others: at the top dose activity change, negative = signal decrease; actives 50% (n = 1,200);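 active means every separate test run was called active for a drop in luminescence, with AC50 within twice the top valid dose, actives reach about 71 µM in these data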
# The depositor's hits bear a star; . = not tested or not shown; [ ] = dose if it differs, or a comment. Hits are enriched below; roughly 1.2% of the tested compounds scored in any of these assays.
SMILES,CAL PDZ FP-1,ARNT-TACC3 inh,CAL PDZ FP-2,AlphaScreen ctr
CCC(=O)N[C@@H]1CC[C@H](CC(=O)NCCN2CCCCC2)O[C@@H]1CO,.,-5,.,.
COCC(=O)N1C[C@H]2[C@@H](c3ccccc31)[C@H](CO)N2C(=O)C1CC1,.,10,.,.
CC(Nc1nc(-c2ccccn2)nnc1-c1ccccc1)c1ccccc1 (stereo not given),.,.,.,2.3µM*
CC(Oc1ccc(F)cc1)C(=O)Nc1nc(-c2ccccn2)cs1 (stereo not given),-2,63*,6,66µM*
CCNC(=O)[C@@H]1[C@@H](CO)[C@@H]2Cn3c(ccc(-c4ccccc4F)c3=O)[C@H]1N2CC,.,-1,.,.
CC(=O)N/N=C/c1c(C)[nH]n(-c2ccccc2)c1=O,-1,.,-2,.
COc1cccc(/C=N/n2c(-c3n[nH]c4c3CCC4)n[nH]c2=S)c1O,-2,34*,3,-12%
Cc1ncc(CO)c(/C=N/Nc2cccc(Cl)n2)c1O,-1,13,-6,.
CN(C)S(=O)(=O)c1cccc(C(=O)NC2CCCc3ccccc32)c1 (stereo not given),-2,0,1,.
C[C@@H]1CN([C@@H](C)CO)C(=O)c2cccc(NC(=O)Nc3ccccc3)c2O[C@@H]1CN(C)Cc1ccncc1,.,1,.,.
Cc1ccc(/C=N/NC(=S)N2CCOCC2)cc1,0,45*,-5,-31%
COc1ccc(C)cc1NC(=O)CSc1ccc(-c2ccccn2)nn1,-3,54*,0,19µM*
CN1C(=O)c2cc(NC(=O)c3cccc(F)c3)ccc2OC[C@@H]2O[C@@H](CC(=O)O)CC[C@H]21,.,-1,.,.
O=C(NCCCn1ccnc1)C(=O)NCC1OCCN1S(=O)(=O)c1ccc(Cl)cc1 (stereo not given),-1,58*,.,70µM*
CCCN(C)C[C@@H]1Oc2ncc(C#CCC(C)C)cc2C(=O)N([C@@H](C)CO)C[C@H]1C,.,37*,.,-20%[42 µM]
CCNC(=O)C[C@H]1CC[C@H]2[C@@H](COC[C@H](O)CN2C(=O)Nc2c(C)noc2C)O1,.,3,.,.
O=C(O)CSc1c(O)c2ccccc2[nH]c1=O,-1,60*,2,-10%
COc1cccc(S(=O)(=O)N[C@@H]2C=C[C@H](CC(=O)NCc3ccncc3)O[C@@H]2CO)c1,.,-5,.,.
CN(Cc1ccccc1)C(=O)c1[nH]cnc1C(=O)Nc1nccs1,-1,55*,-5,-30%
CC(=O)NC(Cc1ccc(F)cc1)C(=O)NC1CCN(S(=O)(=O)c2ccccc2)CC1 (stereo not given),-2,-4,-3,.
O=C(c1ccccn1)N1C[C@@H]2[C@H](c3ccccc31)[C@@H](CO)N2C(=O)CC1CC1,.,21,.,.
O=C(Nc1nc(-c2ccccn2)cs1)C12CC3CC(CC(O)(C3)C1)C2,-1,71*,-2,62µM*
O=c1c2cc(Br)ccc2[nH]c(=S)n1Cc1ccccc1,-1,-4,.,.
C[C@H]1CN([C@@H](C)CO)C(=O)c2cc(NC(=O)C3CC3)ccc2O[C@@H]1CN(C)C(=O)Nc1cccc2ccccc12,.,-5,.,.
